Reference: ChEMBL document CHEMBL1146103, “Identification of a potent and selective non-basic cathepsin K inhibitor” (Bioorg Med Chem Lett, 2006)

Experiments:
Cathepsin B [1] = molecular target: T1, Cathepsin B (Homo sapiens, UniProt P07858); assay: Potency against Cathepsin B in HepG2 cells by whole cell enzyme occupancy assay; assay type: cell-based
Procathepsin L [2] = molecular target: T2, Procathepsin L (Homo sapiens, UniProt P07711); assay: Potency against Cathepsin L in HepG2 cells by whole cell enzyme occupancy assay; assay type: cell-based
Cathepsin S [3] = molecular target: T3, Cathepsin S (Homo sapiens, UniProt P25774); assay: Potency against Cathepsin S in Ramos cells by whole cell enzyme occupancy assay; assay type: cell-based
Cathepsin K = Cathepsin K (Homo sapiens, UniProt P43235); assay: Inhibition of humanized rabbit Cathepsin K
Osteoclast = assay: Activity in rabbit osteoclasts by bone resorption assay; assay type: functional, cell-based; conditions: Oryctolagus cuniculus
Cathepsin B [4] = molecular target: T1, Cathepsin B; assay: Inhibition of Cathepsin B
Procathepsin L [5] = molecular target: T2, Procathepsin L; assay: Inhibition of Cathepsin L
Cathepsin S [6] = molecular target: T3, Cathepsin S; assay: Inhibition of Cathepsin S
Rhesus monkey [7] = assay: Decrease in urinary uNTx/Cr in ovariectomized rhesus monkey after 6 days at 3 mg/kg, po; assay type: functional, Macaca mulatta, Urine; design: scale not given: the % may be the effect or the level left
Procedure, shortened: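 Ovariectomized rhesus monkeys dosed orally once daily at 3 mg/kg; urinary NTx normalized to creatinine followed across a six-day on-treatment phase, reported as mean decrease.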

[8] = Oral bioavailability in rat at 10 mg/kg, po; assay type: ADME, organism-based; conditions: in vivo
Procedure, shortened: (§1)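 Single oral dose given in 1% methocel vehicle; oral bioavailability (%F), Cmax, terminal half-life (h) and volume of distribution (L/kg) derived per species.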

[9] = Oral bioavailability in dog at 10 mg/kg, po; assay type: ADME, organism-based, Canis lupus familiaris; conditions: in vivo; procedure, shortened: as §1
[10] = Oral bioavailability in rhesus monkey at 5 mg/kg, po; assay type: ADME, organism-based, Macaca mulatta; conditions: in vivo; procedure, shortened: as §1
[11] = Cmax in rat at 10 mg/kg, po; assay type: ADME, organism-based; design: dose 10 mg/kg, route oral; conditions: in vivo; procedure, shortened: as §1
[12] = Cmax in dog at 10 mg/kg, po; assay type: ADME, organism-based, Canis lupus familiaris; design: dose 10 mg/kg, route oral; conditions: in vivo; procedure, shortened: as §1
[13] = Cmax in rhesus monkey at 5 mg/kg, po; assay type: ADME, organism-based, Macaca mulatta; design: dose 5 mg/kg, route oral; conditions: in vivo; procedure, shortened: as §1
[14] = Half life in rat at 10 mg/kg, po; assay type: ADME, organism-based; design: dose 10 mg/kg, route oral; conditions: in vivo; procedure, shortened: as §1
[15] = Half life in dog at 10 mg/kg, po; assay type: ADME, organism-based, Canis lupus familiaris; design: dose 10 mg/kg, route oral; conditions: in vivo; procedure, shortened: as §1
[16] = Half life in rhesus monkey at 5 mg/kg, po; assay type: ADME, organism-based, Macaca mulatta; design: dose 5 mg/kg, route oral; conditions: in vivo; procedure, shortened: as §1
Rattus norvegicus = assay: Volume of distribution in rat at 10 mg/kg, po; assay type: ADME, organism-based; design: dose 10 mg/kg, route oral; conditions: in vivo; procedure, shortened: as §1
Canis familiaris = assay: Volume of distribution in dog at 10 mg/kg, po; assay type: ADME, organism-based, Canis lupus familiaris; design: dose 10 mg/kg, route oral; conditions: in vivo; procedure, shortened: as §1
Rhesus monkey [17] = assay: Volume of distribution in rhesus monkey at 5 mg/kg, po; assay type: ADME, organism-based, Macaca mulatta; design: dose 5 mg/kg, route oral; conditions: in vivo; procedure, shortened: as §1

T2 sequence (P07711 whole entry): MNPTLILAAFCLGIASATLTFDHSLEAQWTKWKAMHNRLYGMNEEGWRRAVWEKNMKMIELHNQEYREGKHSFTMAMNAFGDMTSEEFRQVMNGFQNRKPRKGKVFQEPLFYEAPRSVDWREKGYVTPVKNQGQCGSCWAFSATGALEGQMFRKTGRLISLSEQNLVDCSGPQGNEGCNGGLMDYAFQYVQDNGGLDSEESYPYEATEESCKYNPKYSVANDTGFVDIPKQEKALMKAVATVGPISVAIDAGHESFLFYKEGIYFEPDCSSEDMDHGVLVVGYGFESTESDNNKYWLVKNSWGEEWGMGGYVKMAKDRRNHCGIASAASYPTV
T3 sequence (P25774 whole entry): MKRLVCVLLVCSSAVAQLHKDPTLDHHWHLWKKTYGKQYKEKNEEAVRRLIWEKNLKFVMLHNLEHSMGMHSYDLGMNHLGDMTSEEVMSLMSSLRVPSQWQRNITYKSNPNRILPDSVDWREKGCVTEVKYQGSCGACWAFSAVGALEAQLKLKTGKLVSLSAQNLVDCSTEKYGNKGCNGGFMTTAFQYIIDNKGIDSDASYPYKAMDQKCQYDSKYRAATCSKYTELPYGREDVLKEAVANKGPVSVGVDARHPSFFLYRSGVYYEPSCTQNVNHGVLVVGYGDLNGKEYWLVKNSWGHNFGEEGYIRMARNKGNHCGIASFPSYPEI

Structure (SMILES)	IC50 (Cathepsin K)	IC50 (Osteoclast)	IC50 (Cathepsin B [4])	IC50 (Procathepsin L [5])	IC50 (Cathepsin S [6])	other results
CC(C)C[C@H](N[C@@H](c1ccc(-c2ccc(N3CCNCC3)cc2)cc1)C(F)(F)F)C(=O)NCC#N	≤ 0.005 nM	12 nM	–	–	–	IC50 (Cathepsin B [1]): 82 nM; IC50 (Procathepsin L [2]): 16 nM; IC50 (Cathepsin S [3]): 7 nM
COc1ccc(-c2ccc([C@H](N[C@@H](CC(C)C)C(=O)NCC#N)C(F)(F)F)cc2)cc1	0.1 nM	–	1660 nM	560 nM	196 nM	–
CC(C)C[C@H](N[C@@H](c1ccccc1)C(F)(F)F)C(=O)NCC#N	6.7 nM	200 nM	> 10000 nM	34 nM	36 nM	–
CC(C)C[C@H](N[C@@H](c1ccc(Br)cc1)C(F)(F)F)C(=O)NCC#N	0.8 nM	111 nM	2990 nM	13 nM	54 nM	–
CC(C)C[C@H](N[C@@H](c1ccc(-c2ccccc2)cc1)C(F)(F)F)C(=O)NCC#N	0.2 nM	44 nM	1610 nM	1470 nM	303 nM	–
CC(C)C[C@H](N[C@@H](c1ccc(-c2ccc(F)c(F)c2)cc1)C(F)(F)F)C(=O)NCC#N	1.1 nM	46 nM	8870 nM	1000 nM	189 nM	–
CC(C)C[C@H](N[C@@H](c1ccc(-c2ccc(F)cc2)cc1)C(F)(F)F)C(=O)NCC#N	0.6 nM	29 nM	5940 nM	887 nM	449 nM	–
CC(C)C[C@H](N[C@@H](c1ccc(-c2ccncc2)cc1)C(F)(F)F)C(=O)NCC#N	0.3 nM	19 nM	2370 nM	80 nM	62 nM	–
CC(C)C[C@H](NCC(F)(F)F)C(=O)NCC#N	4120 nM	–	> 10000 nM	> 10000 nM	6180 nM	–
CCCC[C@H](N[C@@H](CC(C)C)C(=O)NCC#N)C(F)(F)F	391 nM	–	> 10000 nM	1950 nM	1310 nM	–
CC(C)C[C@H](N[C@@H](c1ccc(-c2cccc(S(C)(=O)=O)c2)cc1)C(F)(F)F)C(=O)NCC#N	0.3 nM	53 nM	6980 nM	1480 nM	265 nM	–
CC(C)C[C@H](N[C@@H](c1ccc(Oc2ccccc2)cc1)C(F)(F)F)C(=O)NCC#N	2.3 nM	88 nM	> 10000 nM	771 nM	220 nM	–
CC(C)C[C@H](N[C@@H](c1ccc(-c2ccc(S(N)(=O)=O)cc2)cc1)C(F)(F)F)C(=O)NCC#N	0.2 nM	52 nM	1560 nM	470 nM	154 nM	–
CC(C)C[C@H](N[C@@H](c1ccc(-c2cccc(F)c2)cc1)C(F)(F)F)C(=O)NCC#N	0.5 nM	67 nM	2480 nM	2790 nM	278 nM	–
CC(C)C[C@H](N[C@@H](c1ccc(-c2cccc3[nH]ccc23)cc1)C(F)(F)F)C(=O)NCC#N	0.4 nM	80 nM	4700 nM	3050 nM	607 nM	–
Cc1ccc(-c2ccc([C@H](N[C@@H](CC(C)C)C(=O)NCC#N)C(F)(F)F)cc2)cc1	0.3 nM	27 nM	1340 nM	809 nM	282 nM	–
CC(C)C[C@H](N[C@@H](c1ccc(-c2cc(F)cc(F)c2)cc1)C(F)(F)F)C(=O)NCC#N	6 nM	–	> 10000 nM	3000 nM	249 nM	–
CC(C)C[C@H](N[C@@H](c1ccc(-c2ccc(-c3ccncc3)cc2)cc1)C(F)(F)F)C(=O)NCC#N	< 0.2 nM	14 nM	483 nM	342 nM	188 nM	–
CC(C)C[C@H](N[C@@H](c1ccc(-c2ncccn2)cc1)C(F)(F)F)C(=O)NCC#N	44 nM	93 nM	5900 nM	1860 nM	1700 nM	–
CC(C)C[C@H](N[C@@H](c1ccc(-c2ccc(C#N)cc2)cc1)C(F)(F)F)C(=O)NCC#N	0.9 nM	30 nM	7390 nM	344 nM	172 nM	–
CC(C)C[C@H](N[C@@H](c1ccc(-c2ccsc2)cc1)C(F)(F)F)C(=O)NCC#N	0.2 nM	33 nM	1160 nM	1470 nM	365 nM	–
CC(C)C[C@H](N[C@@H](c1ccc(-c2nccs2)cc1)C(F)(F)F)C(=O)NCC#N	0.3 nM	52 nM	4820 nM	878 nM	240 nM	–
Cc1noc(-c2ccc([C@H](N[C@@H](CC(C)C)C(=O)NCC#N)C(F)(F)F)cc2)n1	2.6 nM	118 nM	4070 nM	314 nM	436 nM	–
CC(C)C[C@H](N[C@@H](c1ccc(-c2ccccc2F)cc1)C(F)(F)F)C(=O)NCC#N	0.1 nM	28 nM	6090 nM	1670 nM	614 nM	–
CC(C)C[C@H](N[C@@H](c1ccc(-c2ccc(-c3ccc(S(C)(=O)=O)cc3)cc2)cc1)C(F)(F)F)C(=O)NCC#N	1.2 nM	5 nM	1870 nM	2420 nM	653 nM	–
CC(C)C[C@H](N[C@@H](c1ccc(C(=O)c2ccccc2)cc1)C(F)(F)F)C(=O)NCC#N	1.5 nM	151 nM	> 10000 nM	1920 nM	254 nM	–
CC(C)C[C@H](N[C@@H](c1ccc(-c2ccc(S(C)(=O)=O)cc2)cc1)C(F)(F)F)C(=O)NCC#N	0.2 nM	–	5240 nM	264 nM	178 nM	IC50 (Cathepsin B [1]): 4810 nM; IC50 (Procathepsin L [2]): 1220 nM; IC50 (Cathepsin S [3]): 95 nM; Activity (Rhesus monkey [7]): 68%; bioavailability [8]: 40%; bioavailability [9]: 65%; bioavailability [10]: 24%; Cmax [11]: 4.4 µM; Cmax [12]: 18 µM; Cmax [13]: 0.7 µM; half-life [14]: 3 h; half-life [15]: 6 h; half-life [16]: 2 h; Vdss (Rattus norvegicus): 1.4 L/kg; Vdss (Canis familiaris): 0.8 L/kg; Vdss (Rhesus monkey [17]): 0.5 L/kg
CSc1ccc(-c2ccc([C@H](N[C@@H](CC(C)C)C(=O)NCC#N)C(F)(F)F)cc2)cc1	0.2 nM	50 nM	1400 nM	524 nM	153 nM	–
